Experimental data: ChEMBL document CHEMBL5252510, “A Novel Potent Oral Series of VEGFR2 Inhibitors Abrogate Tumor Growth by Inhibiting Angiogenesis” (J Med Chem, 2016)
Active and inactive are the calls of the source. The calls are words filed in the database; no cut-off is given here.

Columns and labels:
[1] = Dose normalized Cmax in OFA rat at 25 mg/kg, po measured upto 24 hrs by HPLC/UV analysis; format: ADME, organism-based; conditions: in vivo
Summary of the method: (§1)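 Female OFA rats, femoral artery/vein catheterized and recovered 96 h. Oral gavage of a micronized suspension in 0.5 % carboxymethyl cellulose at 25 or 3 mg/kg. Bioavailability taken against femoral-vein iv dosing. Plasma sampled 5 min–24 h (9 time points).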

[2] = Half-life in OFA rat at 2.5 mg/kg, iv measured upto 24 hrs by HPLC/UV analysis; format: ADME, organism-based; conditions: in vivo
Summary of the method: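 Catheters were placed in the femoral artery and vein of female OFA rats, followed by 96 h recovery. IV doses went into the femoral vein: 2.5 mg/kg in ethanol/dimethylisosorbide/PEG400/5 % glucose (10/15/35/40), or 1 mg/kg in NMP/PEG200 (30:70). Plasma samples at 5, 15, 30 min and 1, 2, 4, 6, 8, 24 h. Parameters reported over 24 h. n=2–4.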

B16-BL6 [3] = experiment: Antitumor activity against mouse B16-BL6 cells implanted in C57BL/6jNpa mouse assessed as metastatic tumor growth inhibition at 3 mg/kg, po qd administered once every 2 days started on day 7 post implantation measured after 21 days relative to control; format: functional, organism-based; conditions: time 7-21 day
Summary of the method: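 Female C57BL/6JNpa mice, 50000 B16/BL6 cells intradermally in both ear pinnae; primary tumor area (mm²) imaged days 7, 14, 21; randomized day 7 into groups of 5-6, oral dosing in PEG200 or PEG300 vehicle daily (or every 2 days) for 14 days; day 21 cervical lymph nodes weighed, metastasis lysates assayed for TIE-2 by ELISA; T/C ratios.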

[4] = Antitumor activity against rat BN472 cell implanted in Brown-Norway rat assessed as T/C ratio at 3 mg/kg, po qd measured upto 14 days; format: functional; conditions: time <= 14 day
Summary of the method: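 Female Brown-Norway rats (160-180 g) given 3 mm³ BN472 tumor fragments in mammary fat pads; at about 200 mm², randomized into groups of 7-8 and dosed orally with compound or PEG300 vehicle over 14 days; tumor growth followed, T/C computed; significance by 2-way RM-ANOVA.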

Mus musculus = species: Mus musculus; experiment: Antiangiogenic activity in C57BL/6jNpa mouse harbouring mouse B16-BL6 cells assessed as reduction in K-trans level measured after 3 days by DCE-MRI assay relative to control; format: functional; set-up: scale not given: the % may be the effect or the level left; conditions: time 3 day
Summary of the method: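 C57BL/6JNpa mice bearing B16/BL6 cervical lymph-node metastases, at least 8 per group, anaesthetized and given contrast agent; DCE-MRI Ktrans and iAUEC (permeability) and Vp (plasma volume) measured before and again after daily treatment; change per mouse recorded, mean ± SEM, one-way ANOVA with Holm-Sidak comparisons versus vehicle.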

[5] = Tmax in OFA rat at 3 mg/kg, po measured upto 24 hrs by HPLC/UV analysis; format: ADME, organism-based; conditions: in vivo; summary of the method: as §1
B16-BL6 [6] = experiment: Antitumor activity against mouse B16-BL6 cells implanted in C57BL/6jNpa mouse assessed as primary tumor growth inhibition by measuring T/C ratio at 1 mg/kg, po qd started on day 7 post implantation measured after 21 days; conditions: time 7-21 day

Structure (SMILES): Nc1nccc(Oc2ccc3c(C(=O)Nc4cccc(C(F)(F)F)c4)cccc3c2)n1
- Cmax/dose [1]: 280 nM
- half-life [2]: 2 h

Structure (SMILES): Nc1nccc(Oc2ccc3c(C(=O)Nc4ccc(F)c(C(F)(F)F)c4)cccc3c2)n1
- Activity (B16-BL6 [3]): Active
- T/C [4]: 0.056
- Activity (Mus musculus): 61%

Structure (SMILES): O=C(Nc1cccc(C(F)(F)F)c1)c1cccc2cc(Oc3cc(CO)ncn3)ccc12 [BFH-772]
- Tmax [5]: 2 h
- T/C (B16-BL6 [6]): 0.73
